Rows were chosen to be rich in hits. Some 4.9% of all compounds tested hit in one or more screens of this group.
RAM inhibit = inhibitors of the yeast RAM network, primary screen, dse1pr::URA3 reporter, 5-FOA selection | S. cerevisiae dse1pr::URA3 reporter, 5-FOA growth OD615, 2 d; analog-sensitive cbk1-as2 kinase mutant strain | inhibition, % at 50 µM | hit rate 1.8% among 190,000 | AID 868, 2007;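 active means inhibition above a set limit, 3 SD over mean compound inhibition, cut at about 8.4% in these data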;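 further: 0% = DMSO-only wells with no growth and 100% = 10 µM 1-NA-PP1 full growth; inhibition rescues growth on 5-FOA so higher OD means more RAM inhibition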
NPY Y1 blocker = NPY-Y1 receptor antagonists, primary screen, cell-based; AID 1040, 2008; hit rate 1% among 200,000; inhibition, % at 3.6 µM; Neuropeptide Y receptor type 1 (Homo sapiens), P25929; HEK293-CNG Y1 cells, membrane potential fluorescence; NPY at EC95, then isoproterenol;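 active means inhibition above the campaign mean inhibition of all tested compounds plus 3 SD, cut at about 20% in these data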;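 further: 0% = DMSO wells given NPY plus isoproterenol and 100% = isoproterenol alone without NPY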
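material = HEK293 cells with Y1 receptor plus CNG channel | also added = NPY 25 nM then isoproterenol 1 µM plus Ro 20-1724 25 µM | schedule = dye 3 h, compound 60 min room temperature, stimulation 45 min | measured by = membrane potential fluorescence | benchmarks = high control isoproterenol alone, low control NPY with isoproterenol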
NPY2 pot ag = NPY-Y2 potentiators or agonists, primary screen, cell-based | Neuropeptide Y receptor type 2 (Homo sapiens), P49146 | cells expressing NPY-Y2, potentiator/agonist read-out | activation, % at 3.6 µM | hit rate 0.45% among 220,000 | AID 1359, 2008; in the data active means activation above about 27%;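 further: cells stimulated with NPY near EC25 plus isoproterenol at EC100; 0% = vehicle plus submaximal agonist and 100% = vehicle plus saturating agonist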
Target sequence (P49146 whole entry, looked up): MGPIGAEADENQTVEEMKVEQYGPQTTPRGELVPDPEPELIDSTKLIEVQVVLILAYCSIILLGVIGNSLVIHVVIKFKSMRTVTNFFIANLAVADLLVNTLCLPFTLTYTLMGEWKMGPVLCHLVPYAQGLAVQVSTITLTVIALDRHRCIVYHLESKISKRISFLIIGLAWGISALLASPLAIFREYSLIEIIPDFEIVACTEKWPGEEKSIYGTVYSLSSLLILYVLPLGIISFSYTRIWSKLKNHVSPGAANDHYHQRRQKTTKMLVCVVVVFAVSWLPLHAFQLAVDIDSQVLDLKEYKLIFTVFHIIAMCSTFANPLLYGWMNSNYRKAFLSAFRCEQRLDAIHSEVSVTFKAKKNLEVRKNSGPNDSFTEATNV
NPY-Y2 antag = NPY-Y2 receptor antagonists, primary screen, cell-based | Neuropeptide Y receptor type 2 (Homo sapiens), P49146 | NPY-Y2 expressing cells, antagonist mode | inhibition, % at 2.7 µM | hit rate 0.99% among 140,000; in the data active means inhibition above about 17%;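 further: 0% = vehicle with agonist challenge and 100% = reference antagonist with challenge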
WT yeast gro inh = growth inhibition of WT strain, primary screen, mitochondrial fusion inhibitor project, WT and mutant strains, chemical genetic. hit rate 2.1% among 190,000. AID 1362, 2008. mitochondrial fusion phenotypic screen. inhibition, % at 10 µM; in the data active means inhibition above about 58%; tested in S. cerevisiae
NPY1 pot ag = NPY-Y1 receptor potentiators or agonists, primary screen, cell-based. Neuropeptide Y receptor type 1 (Homo sapiens), P25929. activation, % at 3.6 µM. NPY-Y1 expressing cells, potentiator/agonist activation. hit rate 0.37% among 220,000; in the data active means activation above about 33%, passing the limit was not always enough;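 further: cells stimulated with NPY at EC10 then isoproterenol at EC100; 0% = low agonist plus stimulus and 100% = saturating agonist plus stimulus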
An asterisk follows results filed as active.

Screening Cc1cc(OC(=O)c2ccc3ccccc3c2)c([N+](=O)[O-])c(=O)[nH]1 returned RAM inhibit -1, NPY Y1 blocker 7, NPY2 pot ag -24, WT yeast gro inh -16 and NPY1 pot ag -1.
`Cc1ccc(S(=O)(=O)N2CCC(C(=O)NCCc3ccccc3)CC2)cc1` gave RAM inhibit 2, NPY Y1 blocker -5, NPY2 pot ag -29, NPY-Y2 antag 1, WT yeast gro inh 16 and NPY1 pot ag -19.
COc1ccc(N(CC(=O)NC2CCCC2)C(=O)Cn2nnc(-c3ccc(C)cc3)n2)cc1OC was read as RAM inhibit 5, NPY Y1 blocker 2, NPY2 pot ag 11, NPY-Y2 antag -1, WT yeast gro inh -17 and NPY1 pot ag 1.
COc1ccccc1/C=N/N1C(=O)C(CC(=O)Nc2ccc([N+](=O)[O-])cc2OC)SC1=Nc1cccc(C)c1C (configuration not stated) was read as RAM inhibit 11*, NPY Y1 blocker 5, NPY2 pot ag 3, WT yeast gro inh -28 and NPY1 pot ag 27.
`CC(C)(C)c1ccc(OCC(=O)N2CCCCCC2)c(Br)c1` gave RAM inhibit -1, NPY Y1 blocker 1, NPY2 pot ag -22, WT yeast gro inh 68* and NPY1 pot ag -5.
`COc1ccc(-n2c(SCC(=O)Nc3nccs3)nnc2-c2ccoc2C)cc1` gave RAM inhibit 2, NPY Y1 blocker -4, NPY2 pot ag -12, NPY-Y2 antag -1, WT yeast gro inh -12 and NPY1 pot ag -46.
`COc1cccc(-c2nc3ccccc3s2)c1` gave RAM inhibit -1, NPY Y1 blocker 5, NPY2 pot ag -11, NPY-Y2 antag 5, WT yeast gro inh 15 and NPY1 pot ag -14.
Cc1cc(N2CCN(c3ccccc3Cl)CC2)n2cc(-c3ccccc3)nc2n1 was read as RAM inhibit -1, NPY Y1 blocker 9, NPY2 pot ag -24, NPY-Y2 antag 10, WT yeast gro inh 74* and NPY1 pot ag -26.
`CCOC(=O)c1ccc(NC(=S)NN2CCN(C)CC2)cc1` gave RAM inhibit 1, NPY Y1 blocker -1, NPY2 pot ag 16, WT yeast gro inh -1 and NPY1 pot ag 18.
`Cc1cccc(-c2noc(CN(C(C)C)S(=O)(=O)c3ccc(F)cc3)n2)c1` gave RAM inhibit 8.5*, NPY Y1 blocker 4, NPY2 pot ag 0, NPY-Y2 antag 6, WT yeast gro inh 18 and NPY1 pot ag -16.
For CCOC(=O)C(=CNc1ccccc1C)C(=O)OCC the results were RAM inhibit 0, NPY Y1 blocker 1, NPY2 pot ag -1, NPY-Y2 antag 0, WT yeast gro inh 5 and NPY1 pot ag 0.
Screening C=CCn1c(SCC(=O)Nc2sccc2C(N)=O)nc2ccccc2c1=O returned RAM inhibit 1, NPY Y1 blocker 3, NPY2 pot ag 7, NPY-Y2 antag 3, WT yeast gro inh -11 and NPY1 pot ag -3.
O=C(Cc1ccc(Cl)cc1)Nc1ccccc1Sc1ccccc1 was read as RAM inhibit 0, NPY Y1 blocker 8, NPY2 pot ag 2, NPY-Y2 antag 10, WT yeast gro inh 35 and NPY1 pot ag -5.
For COc1ccc(-n2cccc2/C=C/[N+](=O)[O-])cc1 the results were RAM inhibit 1, NPY Y1 blocker -1, NPY2 pot ag 4, NPY-Y2 antag 3, WT yeast gro inh 70* and NPY1 pot ag 9.
CCO[C@H]1OC(C(=O)Nc2ccccc2)=C[C@@H](c2ccc(Br)cc2)[C@@H]1CCCO was read as RAM inhibit 3, NPY Y1 blocker -2, NPY2 pot ag -5, WT yeast gro inh 65* and NPY1 pot ag 23.
For Cc1ccc2[nH]c(=O)c3cc(C(=O)NCCN4CCN(C)CC4)sc3c2c1 the results were RAM inhibit 0, NPY Y1 blocker 1, NPY2 pot ag -15, NPY-Y2 antag -2, WT yeast gro inh -2 and NPY1 pot ag 9.
For CC1CN(C(=O)N(C)C)CCN1C(=O)N(C)C (configuration not stated) the results were RAM inhibit 0, NPY Y1 blocker -3, NPY2 pot ag 1, NPY-Y2 antag 1, WT yeast gro inh 66* and NPY1 pot ag -6.
For Cc1ccccc1CSc1nnc(-c2ccco2)n1Cc1ccco1 the results were RAM inhibit 2, NPY Y1 blocker 10, NPY2 pot ag 1, NPY-Y2 antag 14, WT yeast gro inh 9 and NPY1 pot ag -10.
Screening CCCC(=O)Nc1ccc(OCC(O)CNC(C)C)c(C(C)=O)c1 (configuration not stated) returned RAM inhibit -1, NPY Y1 blocker -4, NPY2 pot ag 5, NPY-Y2 antag 1, WT yeast gro inh -18 and NPY1 pot ag -12.
For COc1ccc(C(=O)Nc2cccc(C)c2)cc1S(=O)(=O)N1CCOCC1 the results were RAM inhibit 2, NPY Y1 blocker 2, NPY2 pot ag 6, NPY-Y2 antag 6, WT yeast gro inh 6 and NPY1 pot ag 0.
`CC(=O)CCc1oc2c([N+](=O)[O-])cccc2c1-c1ccc(C)o1` gave RAM inhibit 3, NPY Y1 blocker 3, NPY2 pot ag -14, WT yeast gro inh 69* and NPY1 pot ag -4.
`CC(C)NCC(O)COc1cccc2[nH]ccc12` (configuration not stated) gave NPY Y1 blocker -15, NPY2 pot ag 106*, WT yeast gro inh -3 and NPY1 pot ag 113*.
For COC(=O)N=Nc1c(O)n(Cc2ccccc2)c2ccccc12 the results were NPY2 pot ag -4 and NPY1 pot ag -30.
CC1=Nc2ccccc2/C1=C\c1nc(-c2ccc(F)cc2)oc1O was read as RAM inhibit 8.6*, NPY Y1 blocker -4, NPY2 pot ag 16, NPY-Y2 antag -4, WT yeast gro inh 9 and NPY1 pot ag 26.
Screening COc1ccc(-c2csc3nc(C)nc(N4CCC(C)CC4)c23)cc1OC returned RAM inhibit 1, NPY Y1 blocker 21*, NPY2 pot ag -19, WT yeast gro inh 63* and NPY1 pot ag -29.
O=C(CN1CCCCC1)Nc1ccccc1NC(=O)CN1CCCCC1 was read as RAM inhibit 1, NPY Y1 blocker 6, NPY2 pot ag 2, NPY-Y2 antag 4, WT yeast gro inh -4 and NPY1 pot ag -11.
